The values below come from PMC10245936 (bioRxiv, 2023).

Values joined by “and” are separate entries in the source; they are usually repeats but may differ in a detail not shown here. Equal values may be shown once.

Data set [1] has as its system GII.4 Sydney [P31] HuNoV. The experiment in a line: HuNoV replication. The following applies: for SI: CC50 over EC50, J2 HIE line. In kind it is cell-based, human norovirus. A digest of the protocol:
(§1)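 Differentiated monolayers (24 h INTp, then 5 days INTd) received 100 TCID50 (TCID50 per genotype and HIE line by Reed-Muench) with compound in CMGF- plus 500 μM GCDCA for 1–2 h at 37°C. Cells were washed 3 times, then kept in compound-containing INTd with GCDCA for 24 h. Five ascending concentrations; vehicle 1% DMSO or 2% H2O final. Genome equivalents by RT-qPCR against a standard curve. Triplicate wells, duplicate qPCR. Dunnett versus vehicle; EC50/EC90 by nonlinear regression (top fixed at 100); SI = CC50/EC50.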

In data set [2] the test system is J2 HIE line. Briefly: HIE viability, CellTiter-Glo 2.0 Cell Viability Assay. The data set is classed as cell-based, human. Particulars: J2 HIEs, 24 h.
For data set [3], the system named is HuNoV. The following applies: HIE monolayers; cited from earlier work.
The conditions of data set [4]: standard adult NTZ dose, one 500 mg tablet by mouth twice daily; cited from earlier work.
In data set [5] the test system is GI.1-based HuNoV replicon. The following applies: Huh7 liver cells; cited from earlier work.
The test system of data set [6] is 3 different GII.4 HuNoV isolates. Particulars: fetal ileum-derived 3D HIEs; non-cytotoxic concentration; cited from earlier work.
Data set [7] concerns GII.3[P21] HuNoV. The experiment in a line: HuNoV replication. The data set is classed as cell-based, human norovirus. The method, boiled down: as §1
The test system of data set [8] is GII.17[P13] HuNoV. Briefly: HuNoV replication. The data set is classed as cell-based, human norovirus. A digest of the protocol: as §1
For data set [9], the system named is GI.1[P1] HuNoV. The experiment in a line: HuNoV replication. In kind it is cell-based, human norovirus. The following applies: for EC90: 100 TCID50. The method, boiled down: as §1
Data set [10] has as its system GII.4 Sydney [P16] HuNoV. The experiment in a line: HuNoV replication. The data set is classed as cell-based, human norovirus. The following applies: for SI: CC50 over EC50; for EC50 / EC90: 100 TCID50, 24 h. A digest of the protocol:
as §1

The subject of data set [11] is J4FUT2 HIE line. The experiment in a line: HIE viability, CellTiter-Glo 2.0 Cell Viability Assay. In kind it is cell-based, human. The following applies: J4FUT2 HIEs, 24 h.
Data set [12] is described as follows: HIE viability, CellTiter-Glo 2.0 Cell Viability Assay. The following applies: human, D2004 HIE line monolayers. In kind it is cell-based. A digest of the protocol:
(§2)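 CellTiter-Glo 2.0 read as directed by the manufacturer on 5-day-differentiated monolayers. Triplicate wells were given vehicle or compound in virus-free incubation medium for 24 h. CC50 from nonlinear regression of percent viability, with the bottom fixed at 0.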

Assay in data set [13]: as above
The following applies: human, J2004 HIE line monolayers. In kind it is cell-based. The method, boiled down: as §2

Assay in data set [14]: as above
The data set is classed as cell-based. Particulars: human, IL2004 HIE line monolayers. A digest of the protocol: as §2

Data set [15] deals with J2 HIEs. Briefly: Preliminary dose-range cytotoxicity assessment. Particulars: for monolayer integrity and propidium iodide staining: 24 h. In kind it is cell-based, human.
Data set [16] has as its system 5 HuNoV strains. The experiment in a line: Antiviral pipeline, summary over all HuNoV strains and HIE lines tested. The data set is classed as cell-based. The following applies: Norovirus, in Homo sapiens. A digest of the protocol:
as §1

Data set [17] has as its system HuNoV. Particulars: 31 randomized patients, compared to placebo; ref NCT03395405; cited from earlier work.
The subject of data set [18] is HuNoV. Particulars: HuNoV-infected, otherwise healthy patients, versus placebo; cited from earlier work.
Data set [19] deals with GII.4 Sydney [P31] virus. The following applies: adult jejunal HIE line plated as monolayers; cited from earlier work.
Data set [20] has as its system adult jejunal HIE line (J2) monolayers. The following applies: cited from earlier work.
Data set [21] has as its system HuNoV. The following applies: chronically infected HuNoV patients; cited from earlier work.
Where [22] appears, read: Norovirus, in Homo sapiens, 24 h.
Setting [23] is: Norovirus, in Homo sapiens, 24 h, read-out: inhibition of replication.
Where [24] appears, read: CC50 over EC50, J4FUT2 HIE line.
Setting [25] is: J4FUT2 HIEs, at 40 and 80 μM, 24 h.
Setting [26] is: Norovirus, in Homo sapiens, D2004 (duodenal) HIE line.
[27] abbreviates: Norovirus, in Homo sapiens, IL2004 (ileal) HIE line.
The mark [28] stands for this setting: Norovirus, in Homo sapiens, J2 HIE line.
Setting [29] is: Norovirus, in Homo sapiens, J2004 (jejunal) HIE line.

For `C[C@@]1(O)[C@H](O)[C@@H](CO)O[C@H]1n1ccc(N)nc1=O` [2’CMC, 2’-C-methylcytidine], the SI in [1] was more than 31.6. In addition, the reduction of replication in [1] (J2 HIEs, between 3 – 316 μM, 24 h) is 0.12 – 2.65 log10. Besides, in [1] (setting [22]), the EC50 (as a rule, the concentration giving half of the maximal effect) is 10 µM and the EC90 (commonly the concentration at which the effect reaches the 90% level) amounted to 54 µM. In [1] (setting [23]), the inhibition – broadly, the share of the control response that was lost under treatment – at 316 µM was 23.5 to 100%. Besides, the “cytotoxicity (luciferase-based viability assay)” value in [2] (any concentration tested (up to 316 μM)) is recorded as “not cytotoxic”. Moreover, the HuNoV replication result in data set [3] was “inhibit HuNoV replication”.
`O=C(Nc1ncc([N+](=O)[O-])s1)c1ccccc1O` [tizoxanide]: the “maximal concentrations of tizoxanide” value in data set [4] was “approximately 10 µg/mL and ~ 38 µM”. Also, the “replication of the replicon” value in data set [5] is on record as “inhibited replication”. In addition, the “replication of HuNoV isolates” value in [6] is on record as “reduced replication”.
Consider `CC(=O)Oc1ccccc1C(=O)Nc1ncc([N+](=O)[O-])s1` [NTZ, nitazoxanide], for which the SI is given as 1.9 in data set [1]; 4.5 in [7] (setting [24]); 1.9 in data set [8] (setting [24]); 2.7 in data set [9] (setting [24]); 1.2 in data set [10] (D2004 HIE line); 1.4 in [10] (IL2004 HIE line). Besides, the SI in data set [10] (J2 HIE line) amounted to 4.0; in [10] (J2004 HIE line), 1.2. For the same compound, the reduction in replication in [1] (J2 HIEs, 40 μM, 24 h) stood at 0.67 log10; in [1] (J2 HIEs, 80 μM, 24 h), 2.31 log10; in [8] (J4FUT2 HIEs, 80 μM, 24 h), 1.5 log10. For the same compound, the EC50 was found to be 37.1 µM in data set [1] (setting [22]); 14.4 µM in [7] (setting [22]); 33.4 µM in data set [8] (setting [22]); 27.4 µM in [9] (setting [22]); 12.9 µM in [10] (J2 HIE line); 42.8 µM in data set [10] (setting [26]). For the same compound, the EC50 in data set [10] (setting [27]) was 40 µM; in [10] (setting [28]) it was 12 µM; in data set [10] (setting [29]), 53.9 µM; in data set [16] it was not below 10 µM. The 90% effect concentration (EC90) in [1] (setting [22]) is 43 µM; in data set [7] (setting [22]), more than 80 µM; in [8] (setting [22]), more than 80 µM; in [9] (J4FUT2 HIE line, 24 h) it was 76 µM; in [9] (Norovirus, in Homo sapiens, 24 h, J4FUT2 HIE line), 76.3 µM; in data set [10] (setting [26]), more than 80 µM. Also, the EC90 was 46 µM in data set [10] (setting [27]), more than 80 µM in [10] (setting [28]) and more than 80 µM in data set [10] (setting [29]). The inhibition at 40 µM in data set [1] (setting [23]) was 76.7%. Further, the inhibition at 80 µM in data set [1] (setting [23]) was found to be 99.5%. Besides, the average percent inhibition in data set [7] (setting [25]) is on record as 79.6 – 98.8%. For the same compound, the inhibition at 20 µM in data set [7] (Norovirus, in Homo sapiens, 24 h, read-out: average percent inhibition) was in the range of 39.7 to 55.2%. In addition, in [9] (setting [25]), the inhibition in replication is given as 72.3 – 98.2%. Moreover, the “reduction of genome equivalents” value in data set [9] (setting [25]) is reported as 0.6 – 1.8 log10. The “inhibition of replication (significance)” value is “significantly inhibitory” in [10] (40 μM, duodenal D2004 HIEs) and “significantly inhibitory” in data set [10] (80 μM, across J2, D2004, J2004, IL2004 HIE lines). For the same compound, the SIs in [10] (span over duodenal, jejunal, and ileal lines derived from the same donor) is 1.2 – 1.4. Also, the viability entry in [2] (80 μM) is on record as “reduction in viability”. Also, in data set [11] (80 μM, in tandem with GII.17 assay), the cell viability result is “significantly reduced cell viability”. For the same compound, the cytotoxicity entry in [11] (40 and 80 μM, in tandem with GII.3 assay) is “cytotoxic”. The average viability entry in [11] (in tandem with GI.1 assay) is “steady up to 40 μM but significantly reduced at 80 μM”. The CC50 – broadly, the concentration giving 50% cytotoxicity – at 24 h in data set [12] was 50.9 µM; in data set [13], 63.1 µM; in data set [14], 57 µM. Further, the “monolayer integrity and propidium iodide staining” value was “monolayers were intact and had few dead or damaged cells” in data set [15] (32 μM); “disassociation of the monolayer” in [15] (100 μM and above). The “cytotoxicity, CellTiter-Glo 2.0” value in [15] (highest concentrations (≥100 μM) of range 3 to 316 μM) was “high cytotoxicity and detachment of the monolayer”. In addition, the “clinical resolution of symptoms” value in [17] was “did not improve clinical resolution of symptoms”. In addition, in [17], the fecal viral load result is “no effect”. Besides, the symptom resolution entry in data set [18] is “symptom resolution significantly faster”. Further, the “replication of the replicon” value in data set [5] is on record as “inhibited replication”. Also, the “inhibitory activity on replication” value in data set [19] is reported as “no inhibitory activity”. Besides, the “highest dose tested that kept the cell monolayers intact” value in data set [20] (J2 HIE monolayers) was 10 µM. In addition, the HIE monolayer integrity entry in data set [20] (concentrations below 10 µM) is reported as “intact”. The “replication of HuNoV isolates” value in [6] is recorded as “reduced replication”. Further, the “clinical outcome versus other or no treatments” value in data set [21] was “no differences were reported”.
